Consider eight molecules from ChEMBL document CHEMBL1132144, “Synthesis of 9-O-substituted derivatives of 9-hydroxy-5, 6-dimethyl-6H-pyrido[4,3-b]carbazole-1-carboxylic acid (2-(dimethylamino)ethyl)amide and their 10- and 11-methyl analogues with improved antitumor activity” (J Med Chem, 1999).

Assay [1] has as its system Mus musculus. The assay is described as follows: Percent median survival time of mice intraperitoneally injected with P388 leukemia was determined from tested at 80 mg/kg at day1,5,9 dose to that of control. It counts as functional. As to conditions: route intraperitoneal. The method in brief:
(§1)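 P388 leukemia in B6D2F1 mice (groups of 6–7), 10^6 cells inoculated ip on day 0. Dihydrochloride salts were dissolved in water and given iv on day 1 or on days 1, 5, 9. Three doses were tested, then five if active. %T/C = median survival treated/control × 100, reported at the optimal dose (no toxic death, weight loss <20%), from one or two representative experiments.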

Assay [2] relates to Mus musculus. Put plainly: Long-term survivors among 6 mice infected with P388 leukemia, scored on day 60 at 160 mg/kg dose. The assay is classed as functional. The method in brief: (§2)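 B6D2F1 mice in groups of 6–7 were inoculated ip on day 0 with 10^6 P388 cells. Dihydrochloride salts were dissolved in water and given iv on day 1 or on days 1, 5 and 9. Doses ranged from a low nontoxic dose to a toxic one. Long-term survivors were counted at day 60.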

Assay [3] relates to Mus musculus. The assay is described as follows: Percent median survival time of mice intraperitoneally injected with P388 leukemia was determined from tested at 160 mg/kg at day1 dose to that of control. It counts as functional. Put shortly: as §1
The subject of a further assay is B16. Put plainly: Inhibition of murine B16 melanoma cell proliferation measured by the MTT assay. As to conditions: Mus musculus. It counts as functional, cell-based. Put shortly:
(§3)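 Murine L1210 leukemia and B16 melanoma cells were grown in RPMI 1640 with 10% fetal calf serum, 2 mM L-glutamine, penicillin/streptomycin and 10 mM HEPES (pH 7.4). Cells were exposed to nine serial drug dilutions in triplicate for about four doubling times (L1210 48 h, B16 96 h), then read by microculture tetrazolium (MTT) assay. IC50 is the concentration halving optical density versus untreated controls, averaged over ≥2 independent experiments.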
For orientation: Tetrazolium assays rely on reduction of a dye to a coloured formazan, in cell work by metabolically active cells.

In the next assay the test system is L1210. Put plainly: Inhibition of murine L1210 leukemia cell proliferation measured by the MTT assay. As to conditions: Mus musculus. The assay is classed as functional, cell-based. Put shortly:
as §3

The test system of assay [4] is Mus musculus. The assay is described as follows: Long-term survivors among 6 mice infected with P388 leukemia, scored on day 60 at 80 mg/kg dose. It counts as functional. Put shortly:
as §2

Assay [5] relates to Mus musculus. Put plainly: Percent median survival time of mice injected with B16 melanoma, at a intraperitoneal compound dose of 20 mg/kg.
In assay [6] the test system is Mus musculus. The assay is described as follows: Long-term survivors among 6 mice infected with P388 leukemia, scored on day 90 at 20 mg/kg dose. It counts as functional.
Assay [7] deals with Mus musculus. Put plainly: Long-term survivors among 6 mice infected with P388 leukemia, scored on day 60 at 40 mg/kg dose. The assay is classed as functional. Put shortly:
as §2

The subject of assay [8] is Mus musculus. Put plainly: Percent median survival time of mice intraperitoneally injected with P388 leukemia was determined from tested at 40 mg/kg at day1,5,9 dose to that of control. It counts as functional. As to conditions: route intraperitoneal. Put shortly:
as §1

The test system of assay [9] is Mus musculus. Put plainly: Percent median survival time of mice injected with B16 melanoma, at a intraperitoneal compound dose of 10 mg/kg.
In assay [10] the test system is Mus musculus. The assay is described as follows: Long-term survivors among 7 mice infected with P388 leukemia, scored on day 90 at 10 mg/kg dose. The assay is classed as functional.
Assay [11] relates to Mus musculus. Put plainly: Percent median survival time of mice injected with P388 leukemia, at a subcutaneous compound dose of 10 mg/kg. The assay is classed as functional.
In assay [12] the test system is Mus musculus. The assay is described as follows: Long-term survivors among 7 mice infected with P388 leukemia, scored on day 60 at 20 mg/kg dose on day 1. It counts as functional. Put shortly: (§4)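 B6D2F1 mice in groups of 6–7 received 10^6 P388 cells ip on day 0. Dihydrochloride salts dissolved in water were injected iv on day 1 or on days 1, 5 and 9, at three doses and then five. Read-outs were % T/C (median survival treated/control × 100) and long-term survivors on day 60, both at the optimal dose (no toxic death, weight loss <20%).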

The test system of assay [13] is Mus musculus. The assay is described as follows: Percent median survival time of mice injected with B16 melanoma, at a intraperitoneal compound dose of 5 mg/kg.
In assay [14] the test system is Mus musculus. Put plainly: Long-term survivors among 7 mice infected with B16 melanoma, scored on day 90 at 20 mg/kg dose on day 1. It counts as functional.
Assay [15] deals with Mus musculus. Put plainly: Percent median survival time of mice injected with P388 leukemia, at a subcutaneous compound dose of 20 mg/kg. The assay is classed as functional.
Assay [16] relates to Mus musculus. The assay is described as follows: Long-term survivors among 7 mice infected with B16 melanoma, scored on day 90 at 10 mg/kg dose on day 1. It counts as functional.
The subject of assay [17] is Mus musculus. The assay is described as follows: Percent median survival time of mice injected with B16 melanoma, at a intraperitoneal compound dose of 40 mg/kg.
Assay [18] deals with Mus musculus. The assay is described as follows: Long-term survivors among 7 mice infected with P388 leukemia, scored on day 60 at 10 mg/kg dose on day 1. The assay is classed as functional. Put shortly:
as §4

Assay [19] deals with Mus musculus. Put plainly: Percent median survival time of mice injected with P388 leukemia, at a intravenous compound dose of 5 mg/kg.
The test system of assay [20] is Mus musculus. Put plainly: Long-term survivors among 7 mice infected with P388 leukemia, scored on day 60 at 40 mg/kg dose on day 1. It counts as functional. Put shortly: as §4
Assay [21] concerns Mus musculus. The assay is described as follows: Long-term survivors among 7 mice infected with B16 melanoma, scored on day 90 at 40 mg/kg dose on day 1. It counts as functional.
In assay [22] the test system is Mus musculus. The assay is described as follows: Percent median survival time of mice injected with P388 leukemia, at a intravenous compound dose of 40 mg/kg.

What is called T/C is the ratio of treated to control. For orientation: IC50 means the concentration that inhibits the measured activity by half. A lower IC50 goes with greater potency.

Several values for one entry are separate records, joined by “and”; a condition that tells them apart may be missing. Identical values can stand only once.

`Cc1c2ccnc(C(=O)NCCN(C)C)c2cc2c3cc(OC(=O)N4CCN(C)CC4)ccc3n(C)c12`: the T/C is 134% in the assay on Mus musculus [1], 146% with Mus musculus [3] and 159% in the assay with Mus musculus [5]. The LTS in the assay with Mus musculus [2] and in the assay with Mus musculus [4] was 0 in each case. In addition, the IC50 came out at 2470 nM in the assay with B16 and 1300 nM with L1210.

Consider `Cc1c2ccnc(C(=O)NCCN(C)C)c2cc2c3cc(OS(C)(=O)=O)ccc3n(C)c12`, for which the LTS with Mus musculus [6], in the assay with Mus musculus [7] and in the assay on Mus musculus [2] was 0 each time. The T/C in the assay with Mus musculus [3] was determined as 96%; in the assay on Mus musculus [8], 106%; with Mus musculus [5] it was 142%. The IC50 was determined as 782 nM with B16 and 868 nM in the assay with L1210.

Take `Cc1c2ccnc(C(=O)NCCN(C)C)c2cc2c3cc(OP(=O)(O)O)ccc3n(C)c12`: the T/C in the assay on Mus musculus [9] came to 171%; with Mus musculus [3], 239%; with Mus musculus [8], 405%. The LTS was found to be 1 in the assay with Mus musculus [7], 1 in the assay on Mus musculus [2] and 0 with Mus musculus [10]. In addition, the figures for the 50% inhibitory concentration (IC50) in the assay with B16 and in the assay with L1210 were 4.1 nM and 50.5 nM, respectively.

Consider `COC(=O)CCCC(=O)Oc1ccc2c(c1)c1cc3c(C(=O)NCCN(C)C)nccc3c(C)c1n2C`, for which the T/C in the assay on Mus musculus [11] is listed as 158%; in the assay on Mus musculus [13] it was 144%; in the assay on Mus musculus [15], 145%. Also, the LTS with Mus musculus [12] and with Mus musculus [14] was 0 in each case. In addition, the IC50 was 7.1 nM in the assay on B16 and 5.4 nM with L1210.

In the case of `CCCCCCCCCCCCN(C)C(=O)Oc1ccc2c(c1)c1cc3c(C(=O)NCCN(C)C)nccc3c(C)c1n2C`, the results for the T/C in the assay on Mus musculus [11], with Mus musculus [17] and in the assay with Mus musculus [19] were 103%, 115% and 100%, respectively. Further, the LTS with Mus musculus [16] and in the assay with Mus musculus [18] was 0 throughout. For the same molecule, the IC50 in the assay on B16 amounted to 3260 nM; in the assay with L1210, 2870 nM.

As to `CCOC(=O)CCNC(=O)Oc1ccc2c(c1)c1cc3c(C(=O)NCCN(C)C)nccc3c(C)c1n2C`, the LTS in the assay on Mus musculus [20] and in the assay with Mus musculus [21] was 0 in each case. Also, the T/C in the assay with Mus musculus [9] was 115%; with Mus musculus [22], 97%; with Mus musculus [15], 95%. The concentration for half-maximal inhibition (IC50) came out at 5.7 nM in the assay on B16 and 16.4 nM with L1210.

As to `Cc1c2ccnc(C(=O)NCCN(C)C)c2cc2c3cc(OC(=O)CCCCC4CCSS4)ccc3n(C)c12` (configuration not stated), the T/C was 118% and 129% in the assay on Mus musculus [11] (10 mg/kg); 140% in the assay on Mus musculus [13]. Moreover, the LTS in the assay on Mus musculus [16] and in the assay on Mus musculus [18] was 0 each time. For the same molecule, the results for the IC50 in the assay with B16 and with L1210 were 14 nM and 118 nM, respectively.

With `Cc1c2ccnc(C(=O)NCCN(C)C)c2cc2c3cc(OC(=O)CCCCC(=O)OCc4ccccc4)ccc3n(C)c12`, the T/C with Mus musculus [11] is listed as 128%; in the assay on Mus musculus [17] it was 102%; with Mus musculus [15], 124%. In addition, the LTS in the assay with Mus musculus [12] and with Mus musculus [14] was 0 in each case. For the same molecule, the IC50 in the assay with B16 was 58.4 nM; in the assay with L1210, 109 nM.
